Legend:
[1] = target: Gag-Pol polyprotein (Woolly monkey sarcoma virus) (UniProt P03359); experiment: Inhibition of simian sarcoma virus reverse transcriptase
Procedure, shortened: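 SSV-1 RNA-dependent DNA polymerase purified from tissue culture fluid of 71 AP1 cells. 50 µL reaction containing 20% glycerol, 1 mM DTT, BSA, Tris-HCl pH 7.5, MnCl2, KCl, NaF, [3H]dGTP and poly(2'-O-methylC)·d(pG)12-18. Compound in Me2SO is mixed with enzyme on ice for 10 min before the cocktail is added, then incubated 45 min at 37 °C. Radioactivity in product; 50% inhibitory concentration from triplicate dose–response curves spanning 10^-3 to 10^-7 M.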

[2] = Partition coefficient (logP); conditions: octanol/water
[3] = target: DNA polymerase beta (Mus musculus) (UniProt Q8K409); experiment: The logarithm of the reciprocal of the concentration which produces 50% inhibition of mammalian beta DNA polymerase.
Procedure, shortened: (§1)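 Mammalian α or β DNA polymerase in 100 µL reaction: enzyme in 50% glycerol, 1 mM DTT, 0.5 M KCl, Tris-HCl pH 7.5; Me2SO compound; cocktail with MnCl2, NaF, [3H]dGTP, poly(2'-O-methylC)·d(pG)12-18 template. Compound added first, then enzyme, then cocktail; 45 min at 37 °C. Product radioactivity, background-corrected against Me2SO controls; 50% concentration from triplicate five-dose curves, 10^-3–10^-7 M, expressed as log(1/C).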

[4] = The logarithm of the reciprocal of the concentration which produces 50% inhibition of mammalian alpha DNA polymerase.; procedure, shortened: as §1
[5] = Ability to inhibit mouse alpha DNA polymerase
Procedure, shortened: (§2)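 Enzyme in 50% glycerol, 1 mM dithiothreitol, 0.5 M KCl and 50 mM Tris-HCl pH 7.5 was premixed with inhibitor in 100% Me2SO and held on ice 10 min. Cocktail (MnCl2, KCl, NaF, BSA, [3H]dGTP, poly(2'-O-methylcytidylic acid)·d(pG)12-18) was then added. Incubation was 45 min at 37 °C.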

Gag-Pol polyprotein = Gag-Pol polyprotein (Woolly monkey sarcoma virus, UniProt P03359); experiment: Ability to inhibit simian sarcoma virus reverse transcriptase
Chain of Gag-Pol polyprotein (P03359 642-1310 limits assumed): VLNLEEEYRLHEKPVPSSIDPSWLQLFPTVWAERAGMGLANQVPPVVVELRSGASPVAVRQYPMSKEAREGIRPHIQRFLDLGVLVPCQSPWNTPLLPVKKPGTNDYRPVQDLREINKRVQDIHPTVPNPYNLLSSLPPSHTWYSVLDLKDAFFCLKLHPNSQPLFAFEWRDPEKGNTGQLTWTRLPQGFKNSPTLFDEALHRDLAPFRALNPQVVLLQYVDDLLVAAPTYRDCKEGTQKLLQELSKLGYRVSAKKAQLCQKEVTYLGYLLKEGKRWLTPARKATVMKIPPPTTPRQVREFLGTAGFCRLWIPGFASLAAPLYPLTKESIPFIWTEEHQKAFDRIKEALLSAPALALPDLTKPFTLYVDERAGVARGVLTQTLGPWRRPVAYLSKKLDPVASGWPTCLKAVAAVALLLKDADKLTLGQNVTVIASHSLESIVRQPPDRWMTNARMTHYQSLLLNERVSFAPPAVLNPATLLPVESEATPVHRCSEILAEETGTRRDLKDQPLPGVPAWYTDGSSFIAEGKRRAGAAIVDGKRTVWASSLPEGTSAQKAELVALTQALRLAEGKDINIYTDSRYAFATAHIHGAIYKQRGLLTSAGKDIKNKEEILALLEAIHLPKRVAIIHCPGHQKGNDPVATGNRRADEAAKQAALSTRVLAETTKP
Procedure, shortened: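 Purified SSV-1 RNA-dependent DNA polymerase from 71 AP1 culture fluids, in 20% glycerol, 1 mM dithiothreitol, 1 mg/mL BSA and 50 mM Tris-HCl pH 7.5, was held 10 min on ice with inhibitor in Me2SO. Mn2+/[3H]dGTP cocktail with poly(2'-O-methylcytidylic acid)·d(pG)12-18 template was added, then 45 min at 37 °C. Background-corrected triplicate dose series; the 50% inhibition concentration was extrapolated.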

DNA polymerase beta = DNA polymerase beta (Mus musculus, UniProt Q8K409); experiment: Ability to inhibit mouse beta DNA polymerase; procedure, shortened: as §2

Chain of Gag-Pol polyprotein (Woolly monkey sarcoma virus) (P03359 whole entry): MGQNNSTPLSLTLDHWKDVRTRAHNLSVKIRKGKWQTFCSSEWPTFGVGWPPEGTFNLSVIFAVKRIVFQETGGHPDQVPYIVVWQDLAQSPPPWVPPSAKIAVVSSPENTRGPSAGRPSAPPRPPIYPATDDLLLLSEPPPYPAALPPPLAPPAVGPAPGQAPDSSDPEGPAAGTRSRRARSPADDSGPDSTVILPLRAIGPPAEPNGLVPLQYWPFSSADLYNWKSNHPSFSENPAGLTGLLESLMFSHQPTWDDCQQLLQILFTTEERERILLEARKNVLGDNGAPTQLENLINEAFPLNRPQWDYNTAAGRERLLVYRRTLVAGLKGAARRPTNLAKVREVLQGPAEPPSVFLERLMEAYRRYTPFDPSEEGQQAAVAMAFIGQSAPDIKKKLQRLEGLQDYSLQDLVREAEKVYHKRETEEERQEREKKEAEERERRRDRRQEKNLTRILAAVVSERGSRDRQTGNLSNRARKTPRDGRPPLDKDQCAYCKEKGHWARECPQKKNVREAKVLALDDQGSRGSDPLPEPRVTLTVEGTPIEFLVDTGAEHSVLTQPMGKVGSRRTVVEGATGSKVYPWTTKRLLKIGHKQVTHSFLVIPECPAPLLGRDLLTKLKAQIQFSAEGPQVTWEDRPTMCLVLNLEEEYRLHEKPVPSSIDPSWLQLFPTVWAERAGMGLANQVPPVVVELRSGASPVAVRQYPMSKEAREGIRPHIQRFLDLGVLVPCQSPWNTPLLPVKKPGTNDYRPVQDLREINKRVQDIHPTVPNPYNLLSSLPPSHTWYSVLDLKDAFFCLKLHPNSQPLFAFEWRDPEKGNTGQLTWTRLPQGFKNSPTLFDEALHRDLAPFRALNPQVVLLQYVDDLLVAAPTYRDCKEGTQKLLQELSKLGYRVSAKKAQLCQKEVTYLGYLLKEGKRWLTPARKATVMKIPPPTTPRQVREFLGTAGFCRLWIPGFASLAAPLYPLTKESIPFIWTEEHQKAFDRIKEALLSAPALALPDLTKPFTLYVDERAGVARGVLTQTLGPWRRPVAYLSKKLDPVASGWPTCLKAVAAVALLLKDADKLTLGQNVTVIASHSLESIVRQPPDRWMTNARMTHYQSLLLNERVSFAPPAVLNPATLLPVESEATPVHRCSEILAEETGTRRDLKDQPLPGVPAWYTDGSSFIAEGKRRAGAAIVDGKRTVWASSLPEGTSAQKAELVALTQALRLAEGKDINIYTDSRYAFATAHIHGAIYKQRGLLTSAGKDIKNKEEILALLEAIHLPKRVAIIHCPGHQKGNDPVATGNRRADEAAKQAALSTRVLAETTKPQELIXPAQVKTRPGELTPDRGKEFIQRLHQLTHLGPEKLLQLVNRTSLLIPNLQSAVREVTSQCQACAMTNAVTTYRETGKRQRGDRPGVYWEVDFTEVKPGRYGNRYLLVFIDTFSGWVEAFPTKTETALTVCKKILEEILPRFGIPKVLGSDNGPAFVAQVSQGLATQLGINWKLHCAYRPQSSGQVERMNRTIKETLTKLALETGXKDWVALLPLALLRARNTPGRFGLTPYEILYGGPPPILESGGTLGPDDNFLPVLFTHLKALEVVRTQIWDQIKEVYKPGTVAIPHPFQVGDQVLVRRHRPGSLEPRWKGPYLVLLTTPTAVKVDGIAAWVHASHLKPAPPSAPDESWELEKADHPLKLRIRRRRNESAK

For `COC1/C=C/OC2(C)Oc3c(C)c(O)c4c(O)c(c(/C=N/N5CCCCCCCCCC5)cc4c3C2=O)NC(=O)/C(C)=C\C=C\C(C)C(O)C(C)C(O)C(C)C(OC(C)=O)C1C` (configuration not stated), the Log 1/C [1] was 5.18, the logP ([2]; logP) was 4.05 and the Log 1/C [3] was 4.65. For the same compound, the Log 1/C [4] was 4.51, the IC50 [5] was 0.000031 M l-1 and the IC50 (Gag-Pol polyprotein; read-out: IC50) was 6.6 µM. For the same compound, the IC50 (DNA polymerase beta; read-out: IC50) was 22 µM.
With `COC1/C=C/OC2(C)Oc3c(C)c(O)c4c(O)c(c(/C=N/N5CCCCCCCCCCCCCCC5)cc4c3C2=O)NC(=O)/C(C)=C\C=C\C(C)C(O)C(C)C(O)C(C)C(OC(C)=O)C1C` (stereo in doubt; 18) [listing 1 of 2 here] the Log 1/C [1] was 5.19, the Log 1/C [3] was 4.66 and the Log 1/C [4] was 4.6.
Compound `COC1/C=C/OC2(C)Oc3c(C)c(O)c4c(O)c(c(CN5CCNCC5)cc4c3C2=O)NC(=O)/C(C)=C\C=C\C(C)C(O)C(C)C(O)C(C)C(OC(C)=O)C1C` (configuration not stated) has a Log 1/C [1] of 2.84, a logP ([2]; logP) of 1.76 and a Log 1/C [3] of 2.38. For the same compound, the Log 1/C [4] was 2.52, the IC50 [5] was 0.003 M l-1 and the IC50 (Gag-Pol polyprotein) was 0.00145 M l-1. It also gave an IC50 (DNA polymerase beta) of 0.0042 M l-1.
Work on `COC1/C=C/OC2(C)Oc3c(C)c(O)c4c(O)c(c(/C=N/N5CCN(C)CC5)cc4c3C2=O)NC(=O)/C(C)=C\C=C\C(C)C(O)C(C)C(O)C(C)C(OC(C)=O)C1C` (configuration not stated) yielded an IC50 [5] of 0.00034 M l-1, an IC50 (Gag-Pol polyprotein; read-out: IC50) of 42 µM and an IC50 (DNA polymerase beta) of 0.00015 M l-1.
For `COC1/C=C/OC2(C)Oc3c(C)c(O)c4c(O)c(c(/C=N/N5CCCCCC5)cc4c3C2=O)NC(=O)/C(C)=C\C=C\C(C)C(O)C(C)C(O)C(C)C(OC(C)=O)C1C` (configuration not stated), the logP ([2]; logP) was 2.75.
Work on `COC1/C=C/OC2(C)Oc3c(C)c(O)c4c(O)c(c(/C=N/N5CCCCCCCCCCCCCCC5)cc4c3C2=O)NC(=O)/C(C)=C\C=C\C(C)C(O)C(C)C(O)C(C)C(OC(C)=O)C1C` (stereo in doubt; 18) [listing 2 of 2 here] yielded a logP ([2]; logP) of 6.05, an IC50 [5] of 0.000025 M l-1 and an IC50 (Gag-Pol polyprotein; read-out: IC50) of 6.5 µM. The IC50 (DNA polymerase beta; read-out: IC50) was 22 µM.
In the case of `COC1/C=C/OC2(C)Oc3c(C)c(O)c4c(O)c(c(/C=N/N5CCCC5)cc4c3C2=O)NC(=O)/C(C)=C\C=C\C(C)C(O)C(C)C(O)C(C)C(OC(C)=O)C1C` (configuration not stated), the Log 1/C [1] is reported as 4.77, the logP ([2]; logP) is reported as 2.75 and the Log 1/C [3] is reported as 3.62. For the same compound, the Log 1/C [4] was 3.62, the IC50 [5] was 0.00024 M l-1 and the IC50 (Gag-Pol polyprotein; read-out: IC50) was 17 µM. For the same compound, the IC50 (DNA polymerase beta) was 0.00024 M l-1.
With `CCCCN(CCCC)/N=C/c1cc2c3c4c(C)c(O)c2c(O)c1NC(=O)/C(C)=C\C=C\C(C)C(O)C(C)C(O)C(C)C(OC(C)=O)C(C)C(OC)/C=C/OC(C)(O4)C3=O` (configuration not stated) the logP ([2]; logP) was 3.66.
Work on `COC1/C=C/OC2(C)Oc3c(C)c(O)c4c(O)c(c(/C=N/N5C(C)CC(Cc6ccccc6)CC5C)cc4c3C2=O)NC(=O)/C(C)=C\C=C\C(C)C(O)C(C)C(O)C(C)C(OC(C)=O)C1C` (configuration not stated) yielded a logP ([2]; logP) of 6.3.
For `COC1/C=C/OC2(C)Oc3c(C)c(O)c4c(O)c(c(/C=N/N5C(C)CN(Cc6ccc(C#N)cc6)CC5C)cc4c3C2=O)NC(=O)/C(C)=C\C=C\C(C)C(O)C(C)C(O)C(C)C(OC(C)=O)C1C` (configuration not stated), the Log 1/C [1] was 4.8, the logP ([2]; logP) was 3.71 and the Log 1/C [3] was 4.66. For the same compound, the Log 1/C [4] was 4.33, the IC50 [5] was 0.000047 M l-1 and the IC50 (Gag-Pol polyprotein; read-out: IC50) was 16 µM. It also gave an IC50 (DNA polymerase beta; read-out: IC50) of 22 µM.
With `COC1/C=C/OC2(C)Oc3c(C)c(O)c4c(O)c(c(/C=N/N5CCCCCCCCCCCC5)cc4c3C2=O)NC(=O)/C(C)=C\C=C\C(C)C(O)C(C)C(O)C(C)C(OC(C)=O)C1C` (stereo in doubt; 17) the logP ([2]; logP) was 4.75, the IC50 [5] was 0.000024 M l-1 and the IC50 (Gag-Pol polyprotein; read-out: IC50) was 3.3 µM. For the same compound, the IC50 (DNA polymerase beta; read-out: IC50) was 19 µM.
`COC1/C=C/OC2(C)Oc3c(C)c(O)c4c(O)c(c(/C=N/N5CCCCCCCCCCCCCCC5)cc4c3C2=O)NC(=O)/C(C)=C\C=C\C(C)C(O)C(C)C(O)C(C)C(OC(C)=O)C1C` (stereo in doubt; 31) gave a logP [2] of 5.55.
Compound `COC1/C=C/OC2(C)Oc3c(C)c(O)c4c(O)c(c(/C=N/NC5CCCCCCCCCCCCCC5)cc4c3C2=O)NC(=O)/C(C)=C\C=C\C(C)C(O)C(C)C(O)C(C)C(OC(C)=O)C1C` (configuration not stated) has a Log 1/C [1] of 6.07, a logP ([2]; logP) of 6.78 and a Log 1/C [3] of 4.82. For the same compound, the Log 1/C [4] was 4.94, the IC50 [5] was 0.0000115 M l-1 and the IC50 (Gag-Pol polyprotein; read-out: IC50) was 0.85 µM. For the same compound, the IC50 (DNA polymerase beta; read-out: IC50) was 15 µM.
`COC1/C=C/OC2(C)Oc3c(C)c(O)c4c(O)c(c(O)cc4c3C2=O)NC(=O)/C(C)=C\C=C\C(C)C(O)C(C)C(O)C(C)C(OC(C)=O)C1C` (configuration not stated) showed a Log 1/C [1] of 2.64, a logP ([2]; logP) of 0.11 and a Log 1/C [3] of 2.64. It also gave a Log 1/C [4] of 2.64, an IC50 [5] of 0.00023 M l-1 and an IC50 (Gag-Pol polyprotein; read-out: IC50) of 13 µM. It also gave an IC50 (DNA polymerase beta) of 0.00037 M l-1.
Work on `COC1/C=C/OC2(C)Oc3c(C)c(O)c4c(O)c(c(/C=N/Nc5ccc([N+](=O)[O-])cc5[N+](=O)[O-])cc4c3C2=O)NC(=O)/C(C)=C\C=C\C(C)C(O)C(C)C(O)C(C)C(OC(C)=O)C1C` (configuration not stated) yielded a Log 1/C [1] of 5.26, a logP ([2]; logP) of 3.81 and a Log 1/C [3] of 4.3. It also gave a Log 1/C [4] of 4.35, an IC50 [5] of 0.000045 M l-1 and an IC50 (Gag-Pol polyprotein; read-out: IC50) of 5.4 µM. The IC50 (DNA polymerase beta; read-out: IC50) was 50 µM.
